The subject of assay [1] is Ras-related protein Rab-7a (dog), GTP binding. Nature of the assay: Rab7 GTP binding inhibitors, potency, dose response, biochemical, wildtype, multiplex bead flow cytometry (AID 1336; call rule not given here).
Assay [2] addresses Ras-related C3 botulinum toxin substrate 1 (Homo sapiens) (UniProt P63000). Put plainly: wildtype Rac1 GTP binding inhibitors, dose response, biochemical, multiplex bead flow cytometry (AID 1340;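 active = dose curve with midpoint inside tested range, moderate steepness, plateau gap beyond fit error, low compound glow and bead-link interference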). As to conditions: GST-Rac1 beads, Bodipy-FL-GTP binding; at 100 µM (top of the series). On the technique in general: A flow cytometer gives signals particle by particle.
For assay [3], the target named is GTPase HRas (Homo sapiens) (UniProt P01112). Nature of the assay: activated Ras mutant GTP binding inhibitors, dose response, biochemical, multiplex bead flow cytometry (AID 1341;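 active = dose-response curve with midpoint inside the tested range, moderate steepness, significant amplitude and little compound fluorescence or bead-attachment interference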;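 also: GST-tagged constitutively activated Ras mutant immobilized on beads and multiplexed with other GTPases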).
For assay [4], the target named is Cell division control protein 42 homolog (Homo sapiens) (UniProt P60953). Put plainly: activated mutant Cdc42 GTP-binding inhibitors, dose response, biochemical, multiplex bead flow cytometry, Bodipy-FL-GTP (AID 1333;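 active = fitted half-maximal concentration within the tested dose range, moderate curve steepness, a statistically real signal drop, and little compound fluorescence or tag-binding interference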).
Sequence of Cell division control protein 42 homolog (Homo sapiens) (P60953 whole entry, looked up): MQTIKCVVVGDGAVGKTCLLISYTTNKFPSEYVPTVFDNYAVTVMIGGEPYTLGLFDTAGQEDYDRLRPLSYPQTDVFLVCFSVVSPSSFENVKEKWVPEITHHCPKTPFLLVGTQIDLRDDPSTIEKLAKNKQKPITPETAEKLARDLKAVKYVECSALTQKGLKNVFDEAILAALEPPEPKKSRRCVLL
For assay [5] the target is unchanged. Nature of the assay: wildtype Cdc42 GTP-binding inhibitors, dose response, biochemical, multiplex bead flow cytometry, Bodipy-FL-GTP (AID 1334;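 active = fitted half-maximal concentration within the tested range, moderate curve steepness, significant signal drop, and little compound fluorescence or bead-linkage interference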). Particulars: bead-based flow cytometry, Bodipy-FL-GTP binding to GST-Cdc42; at 100 µM (top of the series).
Assay [6] can be described thus: RPL19A-GFP modulators, yeast TOR pathway, confirmation, cell-based, S. cerevisiae, flow cytometry, cherry picks, mother/daughter gates (AID 2270;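 active = GFP response below 50% of the DMSO control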). As to conditions: S. cerevisiae RPL19A-GFP strain, 3 h, at 10 µM, stronger effect = lower value, 100 = same GFP as DMSO wells.
Assay [7] in a line: LAP4-GFP expression modulators in yeast, confirmation, cell-based, cherry picks, flow cytometry, mother/daughter gates (AID 2271;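 active = GFP response above 150% of the DMSO control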;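 also: ratio of sample to DMSO plate mean so 100% equals DMSO level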). Particulars: S. cerevisiae LAP4-GFP strain, 3 h, at 10 µM, stronger effect = higher value. The method in brief:
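Material – Alexa Fluor 633-labelled Saccharomyces cerevisiae GFP-fusion strain, single-plex · Incubation – compound exposure 3 h at 30 °C, end-over-end rotation · Measured by – GFP by flow cytometry · Measure – median GFP fluorescence as percent of plate-mean DMSO wells · Control set – positive rapamycin (400 ng/mL), negative DMSO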

A short description of assay [8]: modulators of MEP2-GFP levels in yeast, confirmation, S. cerevisiae, flow cytometry GFP, cherry picks (AID 2272;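 active = GFP response above 150% of the DMSO control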;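 also: ratio of well signal to plate DMSO mean so 100% equals DMSO level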). Particulars: S. cerevisiae MEP2-GFP strain, 3 h, at 10 µM, stronger effect = higher value.
The nature of assay [9]: AGP1-GFP expression modulators, hit retest, confirmation, cell-based, flow cytometry, S. cerevisiae, cherry picks (AID 2273).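 Also: median GFP channel fluorescence over the whole cell population gate.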 As to conditions: S. cerevisiae AGP1-GFP strain, 3 h, at 10 µM.
Assay [10] can be described thus: modulators of CIT2-GFP expression in yeast, confirmation, S. cerevisiae, GFP fusion, cherry picks, mother/daughter gates (AID 2274). As to conditions: S. cerevisiae CIT2-GFP strain, flow cytometry, 3 h, at 10 µM, stronger effect = higher value.
Where [11] appears, read: measured here: daughter cell gate.
Setting [12] is: measured here: mother cell gate.
[13] abbreviates: measured here: daughter cell gate response.
Where [14] appears, read: measured here: mother cell gate response.

For part of these data: Results with a measured potency or affinity are listed apart. Calls of active or inactive are those of the source.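 The calls were made as follows, unless noted: active = GFP response above 150% of the DMSO level; inconclusive = fewer than 70 events counted for a yeast strain; inactive = the rest.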

On to `CCn1nc(/C=C/c2ccccc2)nc2c(=O)n(C)c(=O)nc1-2`, for which the result in assay [1] and in [3] was inactive. The compound further had a GTP binding signal, raw median fluorescence (lower = inhibition) (MCF (arbitrary fluorescence units)) in [2] of 195.
For the compound `CCOc1ccc(C2SCC(=O)Nc3c2c(C)nn3C2CCOC(C)(C)C2)cc1` (stereo not given), the outcome in assay [4], in assay [1] and in assay [3] was inactive. The fluorescence, percent of control (lower = inhibition) in assay [5] was found to be 96.5%. The GTP binding signal, raw median fluorescence (lower = inhibition) (MCF (arbitrary fluorescence units)) in assay [2] was 195.
As to `C#C[C@]1(O)CC[C@H]2[C@@H]3CCC4=CC(=O)CC[C@]4(C)[C@H]3CC[C@@]21C`, the GFP response vs DMSO in assay [6] was 97% (inactive); in assay [6] (setting [11]), 95.9%; in assay [6] (setting [12]), 95.6%; in assay [8] it was 107% (inactive). The GFP response relative to DMSO in assay [7] was 103% (inactive); in [7] (setting [13]), 102%; in assay [7] (setting [14]), 101%. For the same compound, the GFP response, % of DMSO was 95.4% (inactive) in assay [9], 95.5% (inactive) in [10], 97.2% in [10] (setting [11]) and 92.6% in assay [10] (setting [12]).
With `C[C@]12CCC(=O)C=C1CC[C@@H]1[C@@H]2CC[C@]2(C)C(=O)CC[C@@H]12`, the GFP response vs DMSO is 96.8% (inactive) in assay [6], 95.1% in assay [6] (setting [11]), 97.7% in assay [6] (setting [12]) and 94.1% (inactive) in assay [8]. The GFP response relative to DMSO in assay [7] was 102% (inactive); in [7] (setting [13]), 102%; in assay [7] (setting [14]), 101%. Moreover, the GFP response, % of DMSO in [9] is 91.2% (inactive); in [10] it was 98.3% (inactive); in [10] (setting [11]), 97.2%; in [10] (setting [12]), 99.7%.

These data come from PubChem BioAssay.
